Tn7 DDE FP = inhibitors of Tn7 peptide binding to fibrin DD(E), primary screen, biochemical, fluorescence polarization, human fibrin, Tn7 probe; FP displacement of FITC-Tn7 peptide from fibrin DD(E); 0% = median of compound wells per plate; inhibition, % at 8.3 µM; hit rate 0.13% among 370,000; Fibrinogen beta chain (Homo sapiens), P02675;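 active = inhibition above the mean of compounds falling within the control limits plus 3 SD of them, cut at about 14% in these data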;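 note: 0% = plate median of compound wells and 100% = 10 µM Aha-Tn7 peptide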
Target sequence (P02675 whole entry, looked up): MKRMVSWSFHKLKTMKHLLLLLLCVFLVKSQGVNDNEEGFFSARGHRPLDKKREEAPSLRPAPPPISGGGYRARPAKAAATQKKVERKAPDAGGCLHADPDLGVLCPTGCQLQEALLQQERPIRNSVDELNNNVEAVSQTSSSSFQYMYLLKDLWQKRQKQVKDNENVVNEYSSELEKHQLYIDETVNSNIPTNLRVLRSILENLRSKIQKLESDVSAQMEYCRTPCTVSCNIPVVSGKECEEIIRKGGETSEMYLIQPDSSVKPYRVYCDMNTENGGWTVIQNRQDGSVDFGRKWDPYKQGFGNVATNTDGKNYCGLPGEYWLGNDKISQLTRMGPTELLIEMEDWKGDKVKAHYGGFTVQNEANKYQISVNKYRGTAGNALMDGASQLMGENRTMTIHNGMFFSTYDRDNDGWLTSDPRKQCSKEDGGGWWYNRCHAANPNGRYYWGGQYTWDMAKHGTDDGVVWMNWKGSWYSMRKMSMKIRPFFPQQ
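Test system – human fibrin DD(E) · Times – 10 min preincubation, 3 h with tracer, room temperature · Detection – fluorescence polarization of the labelled Tn7 tracer · Measure – percent inhibition normalized to high-control wells · Benchmarks – high control wells with 10 µM unlabelled Aha-Tn7 peptide (full inhibition) · Repeats – singlicate testing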
PLCb3 inh = human PLC-beta3 inhibitors, primary screen, biochemical, fluorescence; 1-phosphatidylinositol 4,5-bisphosphate phosphodiesterase beta-3 (Homo sapiens), Q01970; Purified PLC-beta3, fluorogenic substrate; inhibition, % at 12.2 µM; hit rate 0.18% among 370,000; in the data active = inhibition above about 11%;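 note: 0% = median of compound wells on plate and 100% = full blocker control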
PLC-gamma1 inh = PLC-gamma1 enzyme inhibitors, primary screen, biochemical, fluorescence, purified enzyme | fluorogenic substrate | inhibition, % at 12.2 µM | hit rate 0.84% among 370,000; in the data active = inhibition above about 9.5%
DDE Tn6 FP inh = inhibitors of Tn6 peptide binding to fibrin DD(E), primary screen, biochemical, fluorescence polarization, human fibrin, Tn6 probe | Fibrinogen beta chain (Homo sapiens), P02675 | Fibrin DD(E) TRITC-Tn6 fluorescence polarization displacement | inhibition, % at 8.3 µM | hit rate 0.21% among 370,000 | AID 720509, 2013;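 active = inhibition above a per-campaign cutoff: mean of compounds within control limits plus 3 SD, cut at about 15% in these data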;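 note: 0% = median of all compound wells on the plate and 100% = blocking peptide control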
CendR NRP1 mod = modulators of CendR peptide binding to NRP-1, primary screen, biochemical, fluorescence polarization, uHTS; FAM-RPARPAR peptide binding to NRP-1; inhibition, % at 25 µM; hit rate 0.85% among 360,000; AID 602438, 2012;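 active = inhibition or corrected inhibition above about 18%, plus a signal ratio from 0.5 to 1.5, limit read from the data, passing the limit was not always enough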
KLK7 zymogen act = proKLK7 zymogen activators, primary screen, biochemical, fluorescence intensity | Kallikrein-7 (Homo sapiens), P49862 | purified proKLK7, EDANS-DABCYL substrate fluorescence; 100% is mature enzyme control, 0% vehicle | activation, % at 7 µM | hit rate 0.9% among 370,000 | AID 652039, 2013;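 active = activation above the mean of all tested compounds plus 3 SD, computed per campaign excluding outliers beyond control limits, cut at about 13% in these data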
Target sequence (P49862 whole entry, looked up): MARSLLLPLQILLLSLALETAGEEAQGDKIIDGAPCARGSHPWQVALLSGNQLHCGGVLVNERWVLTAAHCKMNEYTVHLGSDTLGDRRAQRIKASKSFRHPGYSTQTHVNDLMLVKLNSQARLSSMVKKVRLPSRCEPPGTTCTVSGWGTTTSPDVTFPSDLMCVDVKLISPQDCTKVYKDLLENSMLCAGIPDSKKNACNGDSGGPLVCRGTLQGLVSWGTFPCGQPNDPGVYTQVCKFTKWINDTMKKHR
proKLK7 act conf = proKLK7 zymogen activators, confirmation, biochemical, fluorescence intensity, triplicate. shares compounds with KLK7 zymogen act. purified proKLK7, EDANS-DABCYL substrate fluorescence; scaled: vehicle 0, mature enzyme 100. activation, % at 7 µM. hit rate 68% among 3,200. AID 686949, 2013;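 active = activation, as change over the incubation, above the mean of all tested compounds plus 3 SD, cut at about 13% in these data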
EDANS-DABCYL int = EDANS-DABCYL substrate optical interference, artefact control for kallikrein-7 zymogen activator project, biochemical, fluorescence intensity, high throughput. shares compounds with KLK7 zymogen act. no enzyme, 4 h; solvent 0%, active enzyme control 100%. activation, % at 7 µM. hit rate 80% among 3,200. AID 686952, 2013;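 active = activation above the all-compound mean plus 3 SD, ignoring values outside control-based bounds, cut at about 4.8% in these data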;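 note: value is the 4 h activation minus the activation read at time zero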
EDANS interf = optically interferes with EDANS-DABCYL fluorescence, kallikrein-7 activator counter-screen | shares compounds with KLK7 zymogen act | EDANS-DABCYL peptide fluorescence interference, no enzyme | EC50, µM | hit rate 20% among 250 | AID 720493;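 active = compounds that raise the fluorescence signal in this interference counterscreen, with EC50 at or below 10 µM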;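 note: intact quenched peptide substrate alone read at 355 nm excitation and 520 nm emission; signal is fluorescence gain from T0 to T4 after four hours at room temperature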
Tn7 DDE conf = inhibitors of Tn7 peptide binding to fibrin DD(E), confirmation, biochemical, fluorescence polarization, human fibrin, Tn7 probe | inhibition, % at 8.3 µM | AID 720628, 2013 | FP displacement of TRITC-Tn7 peptide from DD(E); 0% set at plate's compound-well median | hit rate 5% among 460 | shares compounds with Tn7 DDE FP;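 active = inhibition above the campaign cutoff, the mean of compounds within control limits plus 3 SD, cut at about 14% in these data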;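 note: 100% = median FP of high control wells holding Aha-Tn7 inhibitor peptide; displacers lower polarization since freed probe rises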
DDE Tn7 FP ctr = DD(E)-Tn7 binding inhibition, counter-screen; shares compounds with Tn7 DDE FP; fibrin DD(E), TRITC-Tn7 probe displacement, fluorescence polarization; inhibition, % at 8.3 µM; hit rate 3% among 460;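 active = inhibition above the cutoff, the mean of compounds lying between the control bounds plus 3 SD of those compounds, cut at about 17% in these data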;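 note: 0% = median of compound sample wells and 100% = excess unlabeled Aha-Tn7 peptide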
DDE Tn6 FP ctr = counter-screen hit for Tn6 peptide-fibrin DD(E) binding disruption | TRITC-Tn6 fluorescence polarization displacement; 0% = median of compound wells, not DMSO | shares compounds with DDE Tn6 FP inh | inhibition, % at 8.3 µM | AID 720621 | hit rate 2% among 680;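 active = inhibition above the mean of test compounds lying between the control limits plus 3 SD of those, cut at about 14% in these data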;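 note: 0% = median of compound wells and 100% = wells with Aha-Tn7 blocking peptide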
DDE Tn6 confirm = inhibitors of Tn6 peptide binding to fibrin DD(E), confirmation, biochemical, fluorescence polarization, human fibrin, Tn6 probe; inhibition, % at 8.3 µM; hit rate 10% among 680; FP displacement of TRITC-Tn6 peptide from DD(E); 0% = per-plate median of test wells; shares compounds with DDE Tn6 FP inh;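 active = inhibition above the mean of compounds lying within the control limits plus 3 SD, cut at about 16% in these data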;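 note: 100% = high control wells holding a competing inhibitor peptide at 10 µM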
* hit, by the source's call; i = inactive; · = no result shown. Shown are actives, neighbours in structure and some others; about 3% of the full set was active somewhere.

SMILES	Tn7 DDE FP	PLCb3 inh	PLC-gamma1 inh	DDE Tn6 FP inh	CendR NRP1 mod	KLK7 zymogen act	proKLK7 act conf	EDANS-DABCYL int	Tn7 DDE conf	DDE Tn7 FP ctr	others
COc1ccc(CNC(=O)C[C@H]2C[C@H](C(=O)N3CCOCC3)[C@@]3(C)c4[nH]c5cc(-c6ccco6)ccc5c4CCN3C2=O)cc1OC	46*	-431	-334	115*	-3	100*	57*	64*	2	1	DDE Tn6 FP ctr=2;DDE Tn6 confirm=1
OCCCCc1nccc2c1[nH]c1ccccc12	-3	i	-486	-2	-3	36*	29*	37*	·	·
Cc1ccccc1CSCC(=O)NC(=O)NCc1ccco1	7	-4	-1	1	-10	0	·	·	·	·
Cc1ccc(CC(=O)N2CCN(S(=O)(=O)c3ccccc3)CC2)cc1C	3	-2	4	4	-3	0	·	·	·	·
CCOC(=O)[C@H](Cc1ccccc1)NC(=O)[C@H]1C[C@@]2(N3CCCCC3)c3ccccc3N(C(=O)OC(C)(C)C)[C@H]2N1C(=O)OC(C)(C)C	-3	6	3	11	·	-1	·	·	·	·
COc1ccc(/C=C/c2cc(C(=O)O)c3ccccc3n2)cc1	38*	i	i	9	0	13*	72*	72*	2	2
NC1=Nc2cccc3cccc1c23	2	-421	-334	38*	-14	53*	25*	27*	·	·	DDE Tn6 FP ctr=8;DDE Tn6 confirm=46*
CC(C)(C)OC(=O)C(Oc1ccccc1[N+](=O)[O-])C(=O)OC(C)(C)C	19*	-2	4	11	9	325*	217*	205*	1	11
CCOC(=O)N1CCN(C(=O)C[C@H]2C[C@@]3(C(=O)OC)C(=C[C@H](C(C)C)O[C@@H]3C3CC3)N(CCc3ccc(OC)c(OC)c3)C2=O)CC1	2	4	-1	8	·	0	·	·	·	·
O=C(Nc1nc2ncccn2c1-c1ccccc1)C1CC1	3	i	i	-5	·	12	·	·	·	·
Fc1ccc(OCc2nnc(-c3ccccc3Br)o2)c(Cl)c1	0	-8	-1	10	-4	0	·	·	·	·
CC1(C)Cc2cccc(C(=O)NCc3ccco3)c2O1	1	-9	2	-6	-5	0	·	·	·	·
C[C@H](O)[C@@H]1C(=O)N2CCc3c([nH]c4ccccc34)[C@@H]2C[C@@H]1N(C)C(=O)c1ccco1	-9	i	i	-7	-4	51*	55*	60*	·	·
O=C1C=C(N2CCOCC2)c2cccc3cccc1c23	25*	-81	-65	31*	28*	27*	0	1	7	8	DDE Tn6 FP ctr=7;DDE Tn6 confirm=8
O=C(c1cc(F)ccc1F)N1CCC(Oc2cccnc2)CC1	2	2	2	-1	·	1	·	·	·	·
CC(=O)Oc1ccc2c(C)cc(=O)[nH]c2c1	6	-240	-209	2	15	179*	343*	302*	·	·
O=C(OCC#CCSc1nnc(-c2cccc3ccccc23)o1)c1ccc(F)nc1	4	-23	-7	4	·	·	·	·	·	·
COC(=O)c1ccc2c(c1)C(C)(C)C(/C=C/c1ccccc1O)=[N+]2C	-20	i	-318	58*	-112	32*	1	0	·	·	DDE Tn6 FP ctr=-34;DDE Tn6 confirm=4
COCCn1c2nc(=O)n(-c3ccccc3)c(=O)c-2nc2ccccc21	51*	i	i	2	128	49*	40*	45*	26*	-1
CCOC(=O)[C@@]12CCC3=C1N(CCC3)C(=O)[C@H](CC(=O)NCc1ccc(C)o1)C2	0	1	0	4	·	-1	·	·	·	·
CCOC(=O)C1CCN(C(=O)C(C)(C)NC(=O)Nc2ccc3c(c2)CCC3)CC1	4	-18	-3	-1	·	·	·	·	·	·
CCOC(=O)N1CCN(C(=S)NC(=O)c2ccc(Br)cc2)CC1	0	-4	-1	1	-7	0	·	·	·	·
O=C(CN1CCOCC1)NN=C(c1ccccc1)c1ccccc1	-7	1	2	1	12	-1	·	·	·	·
CC(C)(C)c1ccc(-c2nnc(SCC(=O)Nc3ccc4cn[nH]c4c3)n2-c2ccc(Cl)cc2)cc1	-1	5	5	3	·	-1	·	·	·	·
O=C1CCN2C=Nc3cccc4ccc1c2c34	63*	i	i	3	144	56*	68*	66*	30*	-8
O=c1oc2c(O)cccc2cc1-c1nc2ccccc2[nH]1	36*	i	i	-4	-8	46*	75*	67*	21*	-4
